Results: ChEMBL document CHEMBL1275595, “Antimicrobial activity of a halocidin-derived peptide resistant to attacks by proteases” (2010)
≈ marks a conversion by molar mass, not a printed value. Calls of active or inactive are those of the source. The rule behind the calls is not given here. Bridge positions count the residues as written; N and C are the ends. Peptide text beside a SMILES is read from it. I, II: the chains in the order shown.

Assays:
Bacillus subtilis = experiment: Antimicrobial activity against Bacillus subtilis KCTC 2213 after 18 hrs by broth dilution method; assay type: functional; settings: KCTC 2213, 18 h
Procedure, shortened: (§1)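 Broth microdilution following CLSI recommendations. Bacteria were grown overnight to stationary phase in Mueller-Hinton broth, then diluted in fresh MHB to 2 × 10^5 CFU/ml. Peptide or antibiotic stocks of 640 μg/ml in 0.01% acetic acid were serially 2-fold diluted to 10 μg/ml, and each was added to the bacterial suspension at 11 μl per 100 μl. Plates were incubated 18 h at 37°C. MIC was taken as the lowest concentration giving no visible turbidity, in triplicate.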

Staphylococcus aureus [1] = experiment: Antimicrobial activity against methicillin-resistant Staphylococcus aureus CCARM 3696 by radial diffusion assay incubated with Staphylococcus aureus Culture supernatant for 1 hr; assay type: functional, organism-based
Staphylococcus aureus [2] = experiment: Antimicrobial activity against methicillin-resistant Staphylococcus aureus CCARM 3696 by colony count assay incubated with trypsin for 20 mins; assay type: functional, organism-based
Procedure, shortened: (§2)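 Peptide (20 μg) was incubated at 37°C with 50 nM trypsin in 100 μl of 10 mM sodium phosphate, then heated 10 min at 80°C and cooled. MRSA (100 μl, 2 × 10^7 CFU/ml) was added for 5 min. Aliquots were plated on TSA (1.5% agarose, 3% TSB in NaP) and counted after overnight growth at 37°C. Read-out was CFU/ml; repeated three times on different days.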

Listeria monocytogenes = experiment: Antimicrobial activity against Listeria monocytogenes KCTC 19111 after 18 hrs by broth dilution method; assay type: functional; settings: KCTC 19111, 18 h; procedure, shortened: as §1
Staphylococcus aureus [3] = experiment: Antimicrobial activity against methicillin-resistant Staphylococcus aureus CCARM 3696 by radial diffusion assay incubated with matrix metalloprotease 7 for 5 mins; assay type: functional, organism-based
Citrobacter freundii = experiment: Antimicrobial activity against Citrobacter freundii KCTC 2359 after 18 hrs by broth dilution method; assay type: functional; settings: KCTC 2359, 18 h; procedure, shortened: as §1
Staphylococcus aureus [4] = experiment: Antimicrobial activity against methicillin-resistant Staphylococcus aureus CCARM 3696 after 18 hrs by broth dilution method; assay type: functional; settings: CCARM 3696, 18 h
Procedure, shortened: (§3)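 Broth dilution per CLSI. Bacteria were grown overnight to stationary phase in Mueller-Hinton broth and diluted in fresh MHB to 2 × 10^5 CFU/ml. Stocks at 640 μg/ml in 0.01% acetic acid were 2-fold serially diluted to 10 μg/ml, and 11 μl was added to 100 μl of bacteria. After 18 h at 37°C, MIC was the lowest concentration with no visible turbidity. Run in triplicate.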

Escherichia coli = experiment: Antimicrobial activity against Escherichia coli KCTC 1039 after 18 hrs by broth dilution method; assay type: functional; settings: KCTC 1039, 18 h; procedure, shortened: as §1
Micrococcus luteus = experiment: Antimicrobial activity against Micrococcus luteus KCTC 9341 after 18 hrs by broth dilution method; assay type: functional; settings: KCTC 9341, 18 h; procedure, shortened: as §1
Salmonella enterica = experiment: Antimicrobial activity against Salmonella enterica KCTC 2930 after 18 hrs by broth dilution method; assay type: functional; settings: KCTC 2930, 18 h; procedure, shortened: as §1
Klebsiella oxytoca = experiment: Antimicrobial activity against Klebsiella oxytoca KCTC 1686 after 18 hrs by broth dilution method; assay type: functional; settings: KCTC 1686, 18 h; procedure, shortened: as §1
Pseudomonas aeruginosa = experiment: Antimicrobial activity against multidrug-resistant Pseudomonas aeruginosa CCARM 2161 after 18 hrs by broth dilution method; assay type: functional; settings: CCARM 2161, 18 h; procedure, shortened: as §3
Staphylococcus aureus [5] = experiment: Antimicrobial activity against methicillin-resistant Staphylococcus aureus CCARM 3696 by colony count assay incubated with trypsin for 1 hr; assay type: functional, organism-based; procedure, shortened: as §2
Enterococcus faecium = experiment: Antimicrobial activity against vancomycin-resistant Enterococcus faecium CCARM 5028 after 18 hrs by broth dilution method; assay type: functional; settings: CCARM 5028, 18 h; procedure, shortened: as §3
Staphylococcus aureus [6] = experiment: Antimicrobial activity against methicillin-resistant Staphylococcus aureus CCARM 3696 by colony count assay incubated with trypsin for 10 mins; assay type: functional, organism-based; procedure, shortened: as §2
Staphylococcus aureus [7] = experiment: Antimicrobial activity against methicillin-resistant Staphylococcus aureus CCARM 3696 by radial diffusion assay incubated with Pseudomonas aeruginosa Culture supernatant for 1 hr; assay type: functional, organism-based
Staphylococcus aureus [8] = experiment: Antimicrobial activity against methicillin-resistant Staphylococcus aureus CCARM 3696 by radial diffusion assay incubated with chymotrypsin for 1 hr; assay type: functional, organism-based
Staphylococcus aureus [9] = experiment: Antimicrobial activity against methicillin-resistant Staphylococcus aureus CCARM 3696 by radial diffusion assay incubated with matrix metalloprotease 7 for 1 hr; assay type: functional, organism-based
Staphylococcus aureus [10] = experiment: Antimicrobial activity against methicillin-resistant Staphylococcus aureus CCARM 3696 by radial diffusion assay incubated with human wound fluid for 4 hrs; assay type: functional, organism-based
Staphylococcus aureus [11] = experiment: Antimicrobial activity against methicillin-resistant Staphylococcus aureus CCARM 3696 by radial diffusion assay incubated with chymotrypsin; assay type: functional, organism-based
Staphylococcus aureus [12] = experiment: Antimicrobial activity against methicillin-resistant Staphylococcus aureus CCARM 3696 by radial diffusion assay incubated with human wound fluid for 1 hr; assay type: functional, organism-based

Compound | MIC (Bacillus subtilis) [µg/mL] | Activity (Staphylococcus aureus [1]) | Activity (Staphylococcus aureus [2]) | MIC (Listeria monocytogenes) [µg/mL] | Activity (Staphylococcus aureus [3]) | MIC (Citrobacter freundii) [µg/mL] | MIC (Staphylococcus aureus [4]) [µg/mL] | MIC (Escherichia coli) [µg/mL] | MIC (Micrococcus luteus) [µg/mL] | MIC (Salmonella enterica) [µg/mL] | MIC (Klebsiella oxytoca) [µg/mL] | MIC (Pseudomonas aeruginosa) [µg/mL] | Activity (Staphylococcus aureus [5]) | MIC (Enterococcus faecium) [µg/mL] | Activity (Staphylococcus aureus [6]) | Activity (Staphylococcus aureus [7]) | other results
CC[C@H](C)[C@H](NC(=O)CN)C(=O)NCC(=O)N[C@@H](CCCCN)C(=O)N[C@@H](Cc1ccccc1)C(=O)N[C@@H](CC(C)C)C(=O)N[C@@H](CCCCN)C(=O)N[C@@H](CCCCN)C(=O)N[C@@H](C)C(=O)N[C@@H](CCCCN)C(=O)N[C@@H](CCCCN)C(=O)N[C@@H](Cc1ccccc1)C(=O)NCC(=O)N[C@@H](CCCCN)C(=O)N[C@@H](C)C(=O)N[C@@H](Cc1ccccc1)C(=O)N[C@H](C(=O)N[C@@H](CCCCN)C(=O)N[C@H](C(=O)N[C@@H](CC(C)C)C(=O)N[C@@H](CCCCN)C(=O)N[C@@H](CCCCN)C(N)=O)[C@@H](C)CC)C(C)C [PEXIGANAN] (H-GIGKFLKKAKKFGKAFVKILKK-NH2) | 4 (≈ 1.61 µM) | inactive | inactive | 16 (≈ 6.46 µM) | inactive | 8 (≈ 3.23 µM) | 16 (≈ 6.46 µM) | 4 (≈ 1.61 µM) | 8 (≈ 3.23 µM) | 8 (≈ 3.23 µM) | 8 (≈ 3.23 µM) | 8 (≈ 3.23 µM) | Active | 8 (≈ 3.23 µM) | inactive | inactive | 
CC(C)C[C@H](NC(=O)CNC(=O)[C@H](Cc1cnc[nH]1)NC(=O)[C@H](Cc1cnc[nH]1)NC(=O)[C@H](CC(C)C)NC(=O)[C@H](CC(C)C)NC(=O)[C@H](C)NC(=O)[C@H](CC(N)=O)NC(=O)[C@H](CC(C)C)NC(=O)[C@H](Cc1c[nH]c2ccccc12)NC(=O)[C@@H](N)CCCCN)C(=O)N[C@@H](CC(N)=O)C(=O)N[C@@H](CSSC[C@H](NC(=O)[C@H](CC(N)=O)NC(=O)[C@H](CC(C)C)NC(=O)CNC(=O)[C@H](Cc1cnc[nH]1)NC(=O)[C@H](Cc1cnc[nH]1)NC(=O)[C@H](CC(C)C)NC(=O)[C@H](CC(C)C)NC(=O)[C@H](C)NC(=O)[C@H](CC(N)=O)NC(=O)[C@H](CC(C)C)NC(=O)[C@H](Cc1c[nH]c2ccccc12)NC(=O)[C@@H](N)CCCCN)C(=O)N[C@@H](C)C(=O)N[C@@H](CCCCN)C(=O)NCC(=O)N[C@H](C(=O)N[C@@H](CC(C)C)C(=O)N[C@@H](C)C(N)=O)C(C)C)C(=O)N[C@@H](C)C(=O)N[C@@H](CCCCN)C(=O)NCC(=O)N[C@H](C(=O)N[C@@H](CC(C)C)C(=O)N[C@@H](C)C(N)=O)C(C)C (I: H-KWLNALLHHGLNCAKGVLA-NH2 / II: H-KWLNALLHHGLNCAKGVLA-NH2; disulfide I:13-II:13) | 2 (≈ 0.486 µM) | Active |  | 4 (≈ 0.973 µM) |  | 4 (≈ 0.973 µM) | 4 (≈ 0.973 µM) | 4 (≈ 0.973 µM) | 4 (≈ 0.973 µM) | 4 (≈ 0.973 µM) | 4 (≈ 0.973 µM) | 4 (≈ 0.973 µM) |  | 2 (≈ 0.486 µM) |  | Active | Activity (Staphylococcus aureus [8]): Active; Activity (Staphylococcus aureus [9]): Active; Activity (Staphylococcus aureus [10]): Active; Activity (Staphylococcus aureus [11]): Active; Activity (Staphylococcus aureus [12]): Active
CC[C@H](C)[C@H](NC(=O)[C@H](CCCCN)NC(=O)[C@H](CCC(=O)O)NC(=O)[C@H](CCCCN)NC(=O)[C@H](CO)NC(=O)[C@H](CCCCN)NC(=O)[C@H](CCCNC(=N)N)NC(=O)[C@H](Cc1ccccc1)NC(=O)[C@H](Cc1ccccc1)NC(=O)[C@H](CC(=O)O)NC(=O)CNC(=O)[C@H](CC(C)C)NC(=O)[C@@H](N)CC(C)C)C(=O)NCC(=O)N[C@@H](CCCCN)C(=O)N[C@@H](CCC(=O)O)C(=O)N[C@@H](Cc1ccccc1)C(=O)N[C@@H](CCCCN)C(=O)N[C@@H](CCCNC(=N)N)C(=O)N[C@H](C(=O)N[C@H](C(=O)N[C@@H](CCC(N)=O)C(=O)N[C@@H](CCCNC(=N)N)C(=O)N[C@H](C(=O)N[C@@H](CCCCN)C(=O)N[C@@H](CC(=O)O)C(=O)N[C@@H](Cc1ccccc1)C(=O)N[C@@H](CC(C)C)C(=O)N[C@@H](CCCNC(=N)N)C(=O)N[C@@H](CC(N)=O)C(=O)N[C@@H](CC(C)C)C(=O)N[C@H](C(=O)N1CCC[C@H]1C(=O)N[C@@H](CCCNC(=N)N)C(=O)N[C@H](C(=O)N[C@@H](CCC(=O)O)C(=O)N[C@@H](CO)C(=O)O)[C@@H](C)O)C(C)C)[C@@H](C)CC)C(C)C)[C@@H](C)CC [CATHELICIDIN] | 8 (≈ 1.78 µM) | inactive | inactive | 32 (≈ 7.12 µM) | inactive | 64 (≈ 14.2 µM) | > 64 | 32 (≈ 7.12 µM) | > 64 | > 64 | > 64 | > 64 | Active | 32 (≈ 7.12 µM) | inactive | inactive | 
